The term MIC99 denotes the lowest concentration that inhibits either 99% of growth or 99% of the strains tested, depending on the study. The solubility is the dissolved amount per volume that the medium holds. A lower solubility goes with a poorly soluble substance.

Data set [1] relates to Trichophyton rubrum LM 237. Put plainly: MIC99 by broth microdilution. The data set is classed as cell-based. The settings on record: LM237, 168 h, read-out: MIC99 T. rubrum. An outline of the steps:
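T. rubrum was cultured on Sabouraud dextrose agar at 27 °C for one week. Actively growing mycelium was collected into sterile distilled water with broken coverslips as inoculum. Test compound in 5% aqueous DMSO was diluted twofold serially in SDA over 2.0 × 10−1 to 2.4 × 10−5 mg mL−1. Plates were held at 30 °C and scored visually after 7 days. Run in triplicate with solvent blanks; amphotericin B and fluconazole as references.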
Background: Dilution methods test growth across graded concentrations, often in twofold steps.

Data set [2] in a line: Water thermodynamic solubility by HPLC. The settings on record: ultrapure water, 25 °C, thermodynamic from solid. The data set is classed as physicochemical.
For data set [3] the following is noted: literature value; cited from earlier work.

In brackets after ≈: the same amount, converted by molar mass.

Consider `COC(=O)[C@H](CO)NC(C)=C1C(=O)C=C2Oc3c(C(C)=O)c(O)c(C)c(O)c3[C@@]2(C)C1=O` [(9bR,15S)-1, Methyl (1-((R)-6-acetyl-7,9-dihydroxy-8,9b-dimethyl-1,3-dioxo-3,9b-dihydrodibenzo[b,d]furan-2(1H)-ylidene)ethyl)-L-serinate], for which the MIC99 in data set [1] was found to be 450 µM (≈ 200 µg/mL). The solubility at 24 h in data set [2] lay in the range of 150 to 4700 µM (≈ 66.8 to 2090 µg/mL).
Turning to `CC(=O)c1c(O)c(C)c(O)c2c1OC1=CC(=O)C(=C(C)N[C@@H](CCCNC(=N)N)C(=O)O)C(=O)[C@@]12C` [(9bR,15S)-2, (1-((R)-6-Acetyl-7,9-dihydroxy-8,9b-dimethyl-1,3-dioxo-3,9b-dihydrodibenzo[b,d]furan-2(1H)-ylidene)ethyl)-L-arginine], in data set [1], the MIC99 is 400 µM (≈ 200 µg/mL).
Regarding `COC(=O)[C@H](CO)NC(C)=C1C(=O)C=C2Oc3c(C(C)=O)c(O)c(C)c(O)c3[C@]2(C)C1=O` [(9bS,15S)-1, Methyl (1-((S)-6-acetyl-7,9-dihydroxy-8,9b-dimethyl-1,3-dioxo-3,9b-dihydrodibenzo[b,d]-furan-2(1H)-ylidene)ethyl)-L-serinate], the MIC99 in data set [1] came to 28 µM (≈ 12.5 µg/mL). In data set [2], this compound gave a solubility at 24 h of 150 µM (≈ 66.8 µg/mL).
For the compound `CC(=O)c1c(O)c(C)c(O)c2c1OC1=CC(=O)C(=C(C)N[C@@H](CCCNC(=N)N)C(=O)O)C(=O)[C@]12C` [(9bS,15S)-2, (1-((S)-6-Acetyl-7,9-dihydroxy-8,9b-dimethyl-1,3-dioxo-3,9b-dihydrodibenzo[b,d]furan-2(1H)-ylidene)ethyl)-L-arginine], the MIC99 in data set [1] is 100 µM (≈ 50.1 µg/mL).
For the compound `C[C@@H]1[C@H](O)[C@@H](C)/C=C/C=C/C=C/C=C/C=C/C=C/C=C/[C@H](O[C@@H]2O[C@H](C)[C@@H](O)[C@H](N)[C@@H]2O)C[C@@H]2O[C@](O)(C[C@@H](O)C[C@@H](O)[C@H](O)CC[C@@H](O)C[C@@H](O)CC(=O)O[C@H]1C)C[C@H](O)[C@H]2C(=O)O` [AmB, amphotericin B, reference compound], the MIC99 in data set [1] is > 400 µM.
Turning to `OC(Cn1cncn1)(Cn1cncn1)c1ccc(F)cc1F` [FCZ, fluconazole, reference compound], the MIC99 in data set [1] was > 200 µM.
In the case of usnic acid [UA], the “Aqueous solubility at 25 °C” value in data set [3] was <0.3 (lit.)[60] mM.

These data come from PMC12272722 (RSC Medicinal Chemistry, 2025).
